One assay relates to KB. The assay can be described thus: Cytotoxicity against human KB cells by SRB assay. The assay is classed as functional, cell-based. The method, boiled down: (§1)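 Colorimetric cytotoxicity assay. IC50 given as mean ± SD (n = 3), curve fits with R2 > 0.9. Ellipticine served as positive control.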
A general note: In SRB staining, fixed cells bind dye roughly in proportion to their protein.

Assay [1] is described as follows: Cytotoxicity against human BC cells by SRB assay. The assay is classed as functional, cell-based. The method, boiled down:
as §1

Another assay deals with Vero. The assay can be described thus: Cytotoxicity against african green monkey Vero cells by SRB assay. The assay is classed as cell-based, Chlorocebus sabaeus. The method, boiled down:
as §1

The next assay has as its system NCI-H187. The assay can be described thus: Cytotoxicity against human NCI-H187 cells by SRB assay. The assay is classed as functional, cell-based. A digest of the protocol: as §1
Assay [2] deals with Mycobacterium tuberculosis. The assay is described as follows: Antitubercular activity against Mycobacterium tuberculosis H37Ra after 4 days by microplate alamar blue assay. In kind it is functional. To be noted: 96 h. The method, boiled down:
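M. tuberculosis H37Ra tested by microplate Alamar Blue assay. MIC was taken as the lowest concentration giving ≥90% growth inhibition.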
(Resazurin is reduced to fluorescent resorufin, in cell work by metabolically active cells.)

The test system of another assay is Plasmodium falciparum. The assay can be described thus: Antiplasmodial activity after 24 hrs against Plasmodium falciparum K1 by [G-3H]hypoxanthine uptake. The assay is classed as functional, organism-based. To be noted: K1, 24 h. A digest of the protocol:
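P. falciparum K1 tested by a microculture radioisotope technique, with IC50 as the read-out.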

A further assay has as its system Candida albicans. The assay is described as follows: Antifungal activity against Candida albicans. The assay is classed as functional, organism-based. A digest of the protocol: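 Colorimetric growth-inhibition assay against Candida albicans; IC50 values reported.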
Where [3] appears, read: Homo sapiens, KB, read-out: IC50.
Setting [4] is: Homo sapiens, BC, read-out: IC50.
Setting [5] is: Chlorocebus sabaeus, Vero, read-out: IC50.
Where [6] appears, read: Homo sapiens, NCI-H187, read-out: IC50.

Values after ≈ are worked out from the molar mass of the structure shown.

The IC50 is the midpoint of a concentration-inhibition curve. For `CCCCCCCCC/C=C/C(=O)N[C@H]1C[C@@]2(O)C(=O)[C@@H]([C@H]1O)[C@H](OC)[C@@H]1O[C@@H]12`, the IC50 result (with KB (kb); in assay [1] (bc); with Vero (vero); in the assay on NCI-H187 (nci-h187)) was “Not Active” throughout.
Broadly, the MIC is the lowest concentration found to suppress growth. Regarding `NNC(=O)c1ccncc1` [ISONIAZID], the minimum inhibitory concentration (MIC) in assay [2] came to 0.37 µM (≈ 0.0507 µg/mL).
For `Cc1c2ccncc2c(C)c2c1[nH]c1ccccc12` [ELLIPTECINE], the half-maximal inhibitory concentration (IC50) in the assay with KB (setting [3]) worked out at 1380 nM; in assay [1] (setting [4]), 1200 nM; with Vero (setting [5]), 1690 nM; in the assay on NCI-H187 (setting [6]) it was 4400 nM.
On to `CCCCCCCCC/C=C/C(=O)N[C@H]1C[C@@]2(O)C(=O)C=C[C@@H](Cl)[C@@H]2O[C@H]1O` [ISARIOTIN F], for which the MIC in assay [2] turned out to be 60.4 µM (≈ 25 µg/mL). The IC50 in the assay on Plasmodium falciparum stood at 5100 nM; with Candida albicans, 13900 nM; in the assay with KB (setting [3]), 15800 nM; in assay [1] (setting [4]), 2400 nM; in the assay on Vero (setting [5]), 2900 nM; with NCI-H187 (setting [6]), 1600 nM.
`C[C@H]1[C@@H](O)O[C@@H]2O[C@@]3(C)CC[C@H]4[C@H](C)CC[C@@H]1[C@@]24OO3` [ARTENIMOL] returned an IC50 in the assay on Plasmodium falciparum of 4 nM.
In the case of `C[C@@H]1[C@H](O)[C@@H](C)/C=C/C=C/C=C/C=C/C=C/C=C/C=C/[C@H](O[C@@H]2O[C@H](C)[C@@H](O)[C@H](N)[C@@H]2O)C[C@@H]2O[C@](O)(C[C@@H](O)C[C@@H](O)[C@H](O)CC[C@@H](O)C[C@@H](O)CC(=O)O[C@H]1C)C[C@H](O)[C@H]2C(=O)O` [AMPHOTERICIN B], the half-maximal inhibitory concentration (IC50) in the assay on Candida albicans worked out at 30 nM.

Values taken from ChEMBL document CHEMBL1151838, “Isariotins E and F, spirocyclic and bicyclic hemiacetals from the entomopathogenic fungus Isaria tenuipes BCC 12625” (J Nat Prod, 2009).
